Laboratory results: PubChem BioAssay
Records with an inconclusive call do not appear.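 The calls were made as follows, unless noted: active = growth inhibition above 25% in both replicates, a cutoff set 3 SD above the mean; inconclusive = above 25% in only one replicate; inactive = the rest.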

Key:
[1] = OD615 S. cerevisiae growth inhibition, permissive medium, pilot counter-assay, permissive growth control for S. cerevisiae lifespan shortening project (AID 705); conditions: OD615, 24 h, at 10 µM, hits give high values
How it was run: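 Timing: 24 h exposure, 30 °C / Material: Saccharomyces cerevisiae strain carrying genetically modified DeaD replicative-lifespan system / Signal: OD at 615 nm / Compound: 10 µM single dose, 0.25% DMSO / Medium: SC raffinose/galactose permissive medium / Evaluation: reduction in yeast growth (OD615)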

[2] = Restrictive medium S. cerevisiae growth inhibition, OD615, pilot screen of yeast lifespan reduction project, restrictive growth control (AID 706;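 active = growth inhibition above a set limit, 3 SD over mean compound inhibition, in both replicates, cut at about 43% in these data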;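 also: modified DeaD lifespan yeast strain shifted to restrictive glucose medium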); conditions: OD615, 48 h, at 10 µM, hits give high values
How it was run: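 System: Engineered S. cerevisiae DeaD strain | Detection: OD615 | Buffer or medium: CSMM-D glucose medium | Doses: 10 µM compound, 0.25% DMSO | Timing: 4 h pre-growth plus 48 h compound exposure, 30 °C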

[3] = viability gain of MRP-1-high H69AR cells under doxorubicin, pilot screen, MRP-1 activator project, CellTiter-Glo, duplicate (AID 807;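 active = viability increase at or above a cutoff of the median across tested compounds plus 3 SD, cut at about 8.5% in these data, passing the limit was not always enough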;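 also: compound pretreatment 18-22 h then 72 h combined with doxorubicin; 0% = doxorubicin alone and 100% = vehicle without doxorubicin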); conditions: H69AR viability with doxorubicin, CellTiter-Glo luminescence; at 10 µM; hits give high values
[4] = growth suppression of beta-catenin knockout HCT116, pilot screen, human colon tumor cells (AID 823;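 active = cell viability at or below a set limit in both duplicate runs, the limit being the all-compound median minus 4 SD, cut at about 23% in these data, passing the limit was not always enough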;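 also: 0% = wells killed by 20 µM Hyamine and 100% = untreated DMSO cell wells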); conditions: CellTiter-Glo, 60 h, at 10 µM, hits give low values
[5] = growth suppression of PTEN-deleted HCT116, pilot screen, cell-based, HCT116 clonal line, CellTiter-Glo (AID 824;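 active = viability at or below 27.92% in each of two runs, the all-compound median minus 4 SD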;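 also: 0% = 20 µM Hyamine control and 100% = vehicle cell control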); conditions: 60 h, at 10 µM, hits give low values
[6] = inhibitors of the yeast RAM network, pilot screen, dse1pr::URA3 reporter, 5-FOA selection (AID 869;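 active = inhibition over a set limit, the all-compound mean plus 3 SD, in both replicate runs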;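 also: 0% = DMSO wells with no growth and 100% = 10 µM 1-NA-PP1 with full growth; RAM network block rescues cells from 5-FOA so hits raise OD615 growth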); conditions: S. cerevisiae dse1pr::URA3 5-FOA growth, OD615, 2 d; at 10 µM; hits give high values; strain carries analog-sensitive mutant Cbk1 kinase
[7] = RAM signaling pathway blockade in yeast – S. cerevisiae, Pdr1DBD-CYC8 efflux-inhibited sensitized strain, primary screen (AID 1298;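 active = RAM network inhibition above 8.4% in each of two replicates, 3 SD over the compound average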;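 also: 0% = DMSO untreated cells without growth and 100% = 10 µM 1-NA-PP1 full growth; higher means more yeast growth rescued from 5-FOA killing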); conditions: S. cerevisiae cbk1-as DSE1-URA3 strain, 5-FOA growth OD615, 2 d; at 50 µM; hits give high values

CS(=O)(=O)c1ccc(C(=O)NC2CCOC2=O)cc1 (configuration not stated)
inactive: growth inhibition [1] -2.63% | growth inhibition [2] -3.86% | viability increase [3] -1.85% | viability [4] 102% | viability [5] 97.6% | inhibition [6] -0.295% | RAM network inhibition [7] 4.25%

CCCC(=O)C1C(=O)CC(C)(C)C(c2cc(C)no2)C1=O (configuration not stated)
inactive: growth inhibition [1] -22.4% | growth inhibition [2] -12.9% | viability increase [3] 0.5% | viability [4] 103% | viability [5] 98.7% | inhibition [6] -0.1% | RAM network inhibition [7] -1.09%

COC(=O)C1=C(C)N=c2s/c(=C3\C(=O)Nc4ccccc43)c(=O)n2C1c1ccccc1 (configuration not stated)
inactive: growth inhibition [1] -2% | growth inhibition [2] -1.65% | viability increase [3] -4.83% | viability [4] 92.3% | viability [5] 91.6% | inhibition [6] 1.77% | RAM network inhibition [7] 3.17%

COc1ccc(CNC(=O)CN(c2cc(C)cc(C)c2)S(=O)(=O)c2c(C)noc2C)cc1
inactive: growth inhibition [1] -24.7% | growth inhibition [2] -27.1% | viability increase [3] -4.08% | viability [4] 97.1% | viability [5] 89.2% | inhibition [6] 1.92% | RAM network inhibition [7] 3.21%

CC(=O)Nc1sc(N)nc1-c1ccccc1
inactive: growth inhibition [1] -7.75% | growth inhibition [2] 16.2% | viability increase [3] 0.94% | viability [4] 88.7% | viability [5] 99.5% | inhibition [6] 0.055% | RAM network inhibition [7] 3.89%

COc1cc2[nH]c(=O)n(CCCCCC(=O)NCCCN3CCC(C)CC3)c(=O)c2cc1OC
inactive: growth inhibition [1] -13.8% | growth inhibition [2] -6.3% | viability increase [3] -0.8% | viability [4] 93.8% | viability [5] 101% | inhibition [6] 1.68% | RAM network inhibition [7] 2.66%

CCOC(=O)Cn1c(CN2CCc3ccccc3C2)nc2c1c(=O)n(C)c(=O)n2C
inactive: growth inhibition [1] -7.72% | growth inhibition [2] 1.89% | viability increase [3] -0.76% | viability [4] 84.5% | viability [5] 86.1% | inhibition [6] -0.39% | RAM network inhibition [7] 4.64%

Cn1c(NC(=O)CCC2CCCCC2)cc(=O)n(C)c1=O
inactive: growth inhibition [1] -1.97% | growth inhibition [2] -10.8% | viability increase [3] 2.29% | viability [4] 92.9% | viability [5] 83.6% | inhibition [6] 0.52% | RAM network inhibition [7] -1.2%

Cc1c(C(=O)N2CCCC2)oc2c1-c1[nH]ncc1CC2
inactive: growth inhibition [1] -15.2% | growth inhibition [2] -14.4% | viability increase [3] -1.8% | viability [4] 105% | viability [5] 94.2% | inhibition [6] 0.715% | RAM network inhibition [7] 2.08%

CCn1cc(S(=O)(=O)CC(=O)Nc2cc(C)ccc2C)c2ccccc21
inactive: growth inhibition [1] -10.1% | growth inhibition [2] -1.18% | viability increase [3] -0.93% | viability [4] 105% | viability [5] 82.5% | inhibition [6] 2.07% | RAM network inhibition [7] 3.99%

Cc1ccc(N2C(=O)CC(N3CCN(C4CCc5ccccc5C4)CC3)C2=O)cc1 (configuration not stated)
inactive: growth inhibition [1] -2.06% | growth inhibition [2] 1.44% | viability increase [3] -2.69% | viability [4] 102% | viability [5] 98.2% | inhibition [6] 0.215% | RAM network inhibition [7] 6.5%

CC1(C)CC(n2c(NCCO)nc3c(c2=O)C2(CCCC2)Cc2ccccc2-3)CCO1 (configuration not stated)
inactive: growth inhibition [1] 11.7% | growth inhibition [2] 2.4% | viability increase [3] -6.73% | viability [4] 96.2% | viability [5] 93.4% | inhibition [6] 0.65% | RAM network inhibition [7] 7.43%

COc1ccccc1NC(=O)CSc1nnnn1C
inactive: growth inhibition [1] -4.16% | growth inhibition [2] -6.61% | viability increase [3] -1.03% | viability [4] 105% | viability [5] 96.4% | inhibition [6] 1.37% | RAM network inhibition [7] 3.12%

COc1cccc(N(CC(=O)Nc2cccc(C(C)=O)c2)S(C)(=O)=O)c1
inactive: growth inhibition [1] -9.21% | growth inhibition [2] -2.52% | viability increase [3] -0.61% | viability [4] 101% | viability [5] 93.7% | inhibition [6] 1.08% | RAM network inhibition [7] 5.87%

CN(C)c1cccc(NC(=O)Cc2ccc(F)cc2)c1
inactive: growth inhibition [1] -11.6% | growth inhibition [2] -21.4% | viability increase [3] -4.02% | viability [4] 85.4% | viability [5] 84.2% | inhibition [6] 1.14% | RAM network inhibition [7] 5.85%

Cc1ccc(S(=O)(=O)N(C)CCCC(=O)N2CCOCC2)cc1
inactive: growth inhibition [1] -17.3% | growth inhibition [2] -6.47% | viability increase [3] -1.27% | viability [4] 101% | viability [5] 96.1% | inhibition [6] 1.17% | RAM network inhibition [7] 3.03%

Cn1cc(SCC(=O)NCc2ccc3c(c2)OCO3)c2ccccc21
inactive: growth inhibition [1] 4.09% | growth inhibition [2] -1.53% | viability increase [3] -4.24% | viability [4] 98.3% | viability [5] 95.1% | inhibition [6] 1.17% | RAM network inhibition [7] 4.4%

COCCn1c(SCC(N)=O)nc2c(c1=O)SC(C)C2 (configuration not stated)
inactive: growth inhibition [1] -1.48% | growth inhibition [2] -3.57% | viability increase [3] 0.08% | viability [4] 99.4% | viability [5] 97% | inhibition [6] 1.84% | RAM network inhibition [7] 5.52%

CCc1nnc(NC(=O)c2cccs2)s1
inactive: growth inhibition [1] -21.3% | growth inhibition [2] -3.98% | viability increase [3] 2.17% | viability [4] 102% | viability [5] 90.1% | inhibition [6] 1.29% | RAM network inhibition [7] 0.32%

Cc1cccc(NC(=O)CCNS(=O)(=O)c2cccc3nsnc23)c1
inactive: growth inhibition [1] -7.62% | growth inhibition [2] -12.6% | viability increase [3] -2.32% | viability [4] 94.5% | viability [5] 90.7% | inhibition [6] 1.34% | RAM network inhibition [7] 1.66%

c1ccc(OCc2nn3c(-c4ccccn4)nnc3s2)cc1
inactive: growth inhibition [1] 7.46% | growth inhibition [2] 34% | viability increase [3] 0.02% | viability [4] 104% | viability [5] 94% | inhibition [6] 1.48% | RAM network inhibition [7] 2.54%

Cn1cccc1Cc1nnc(SCC(=O)N2CCCCCC2)n1CCc1ccccc1
inactive: growth inhibition [1] 10% | growth inhibition [2] 25.7% | viability increase [3] -1.8% | viability [4] 95.2% | viability [5] 96.1% | inhibition [6] 2.48% | RAM network inhibition [7] 2.94%

O=C(NCc1ccc2c(c1)OCO2)Oc1ccccc1
inactive: growth inhibition [1] -1.34% | growth inhibition [2] 7.08% | viability increase [3] 0.33% | viability [4] 96.9% | viability [5] 101% | inhibition [6] 1.32% | RAM network inhibition [7] 2.53%

COc1ccc(-c2nc(CNS(=O)(=O)c3cc(OC)ccc3OC)cs2)cc1
inactive: growth inhibition [1] 2.43% | growth inhibition [2] 5.36% | viability increase [3] -1.76% | viability [4] 92% | viability [5] 89.7% | inhibition [6] 0.53% | RAM network inhibition [7] 5.82%

CCCCCn1c(CN2CC(C)OC(C)C2)nc2c1c(=O)n(C)c(=O)n2C (configuration not stated)
inactive: growth inhibition [1] -9.73% | growth inhibition [2] 0.38% | viability increase [3] -1.22% | viability [4] 95.3% | viability [5] 86.6% | inhibition [6] 1.86% | RAM network inhibition [7] 1.97%

COc1ccc(NCCNc2ccc(OC)cc2)cc1
inactive: growth inhibition [1] 5.4% | growth inhibition [2] 7.97% | viability increase [3] -0.82% | viability [4] 58.9% | viability [5] 59.5% | inhibition [6] 0.6% | RAM network inhibition [7] 6.32%

COC(=O)C1=C(C)NC(=O)CC1c1cccc(Cl)c1Cl (configuration not stated)
inactive: growth inhibition [1] -13.4% | growth inhibition [2] -7.53% | viability increase [3] -1.92% | viability [4] 103% | viability [5] 98% | inhibition [6] 2.15% | RAM network inhibition [7] 1.05%

N#CC1=C2SCN(Cc3ccccc3)CN2C(=O)CC1c1cccs1 (configuration not stated)
inactive: growth inhibition [1] 9.16% | growth inhibition [2] 30.2% | viability increase [3] -2.91% | viability [4] 94.3% | viability [5] 86% | inhibition [6] 0.535% | RAM network inhibition [7] 4.04%

CCOC(=O)N1CCN(C(=O)c2oc(=O)c3ccccc3c2-c2ccc(C)cc2)CC1
inactive: growth inhibition [1] -8.36% | growth inhibition [2] -8.23% | viability increase [3] 1.15% | viability [4] 96.2% | viability [5] 102% | inhibition [6] 1.23% | RAM network inhibition [7] 3.87%

CC1=C(C(=O)OC2CCCCCCC2)C(c2cccc(O)c2)NC(=O)N1 (configuration not stated)
inactive: growth inhibition [1] -1.81% | growth inhibition [2] 0.17% | viability increase [3] 4.53% | viability [4] 65.2% | viability [5] 65.6% | inhibition [6] 0.63% | RAM network inhibition [7] 0.89%

c1ccc2[nH]c(SCCN3CCOCC3)nc2c1
inactive: growth inhibition [1] -2.45% | growth inhibition [2] 8.19% | viability increase [3] -1.11% | viability [4] 98.9% | viability [5] 104% | inhibition [6] -0.025% | RAM network inhibition [7] 1.35%

O=C(NCc1ccccn1)C1CCN(S(=O)(=O)N2CCCC2)CC1
inactive: growth inhibition [1] -5.04% | growth inhibition [2] -10% | viability increase [3] -0.46% | viability [4] 109% | viability [5] 95.7% | inhibition [6] 0.3% | RAM network inhibition [7] 3.61%

Cc1cc(C(F)(F)F)n2ncc(C(=O)O)c2n1
inactive: growth inhibition [1] 2.26% | growth inhibition [2] 0.105% | viability increase [3] -0.34% | viability [4] 98.3% | viability [5] 91% | inhibition [6] -0.025% | RAM network inhibition [7] 0.78%

COc1cccc(C(=O)Nc2ccc(S(=O)(=O)Nc3onc(C)c3C)cc2)c1
inactive: growth inhibition [1] -9.3% | growth inhibition [2] -14.8% | viability increase [3] 0.25% | viability [4] 96.1% | viability [5] 97.9% | inhibition [6] 1.99% | RAM network inhibition [7] 7.93%

CC1CCCN(c2nc3c(c(=O)[nH]c(=O)n3C)n2CCSc2nc3ccccc3o2)C1 (configuration not stated)
inactive: growth inhibition [1] -1.52% | growth inhibition [2] -1.66% | viability increase [3] -3.56% | viability [4] 98% | viability [5] 98.5% | inhibition [6] 0.55% | RAM network inhibition [7] 7.08%

O=S(=O)(c1ccc(Cl)c(Cl)c1)N1CCc2nc3ccccc3n2CC1
inactive: growth inhibition [1] -5.17% | growth inhibition [2] 4.47% | viability increase [3] -1.28% | viability [4] 98.9% | viability [5] 102% | inhibition [6] 1.75% | RAM network inhibition [7] 6.73%
